Source: PubChem BioAssay
XBP1 UPR activ – activators of adaptive arm of unfolded protein response (XBP1) | actives 0.33% (n = 330,000) | CHO-XBP1 luciferase reporter, IRE1-XBP1 UPR activation, luminescence; percent of tunicamycin response, DMSO as zero | activation, % at 20 µM;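 active = versus positive control, 20 µM dose yields 30% or more activation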
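Assay system: IRE1-XBP1 luciferase reporter CHO line. Input: 1000 cells/well. Buffer or medium: F12 with 10% serum. Doses: 20 µM, 1% DMSO. Times: overnight seeding at 37 °C, 6 h compound treatment at 37 °C. Technique: Steady-Glo luciferase glow luminescence, 10 min after reagent addition.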
MPTP inh – permeability transition pore inhibition | AID 602449 | isolated mouse mitochondria, Ca2+ swelling absorbance, 30 min | actives 1.4% (n = 360,000) | inhibition, % at 10 µM;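 active = inhibition of 50% or more, scaled per plate between neutral and stimulator controls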
aDG glyco act – alpha-DG glycosylation activation. Pro5-aDG cells, alpha-DG glycosylation AlphaScreen (IIH6); 0% Pro5, 100% B10-LARGE cell signal. activation, % at 10 µM. actives 0.22% (n = 360,000);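 active = activation of at least 8% versus controls, or a plate z-score of at least 8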;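 also: Pro5 are CHO cells carrying HIG-tagged alpha-DG that lacks glycosylation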
CHOP inh – CHOP inhibition in unfolded protein response; CHO-K1 CHOP-promoter luciferase, tunicamycin-induced, 15-18 h; inhibition, % at 10 µM; actives 3.8% (n = 220,000);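 active = compounds that reduced the stress-induced luciferase reporter signal by more than about 70% of percent inhibition, limit read from the data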
NR3A LBD binder – modulates the human NR3A ligand-binding domain. Tm shift relative to glycine control, % at 25 µM. actives 2.5% (n = 340,000). AID 1259313. NR3A LBD differential scanning fluorimetry, Tm shift; 0% = protein alone, 100% = glycine-bound protein;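 active = melting temperature shift of at least 10% of the positive control shift, at one fixed dose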
CHOP UPR activ – apoptotic UPR (CHOP) activation; CHO-CHOP luciferase reporter, luminescence; percent of tunicamycin response over DMSO baseline; activation, % at 10 µM; actives 0.34% (n = 330,000); AID 449763;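 active = at 10 µM dose, activation of 40% or more, normalized to positive control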
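assay system = CHO CHOP reporter cells | amount = 500 CHO-CHOP cells per well | buffer or medium = F12 with 10% FBS | incubation = 16-18 h cell attachment, then 6 h compound exposure, 37 °C | detection = luminescence read with Steady-Glo | read-out = percent activation relative to tunicamycin control | controls = tunicamycin high control, DMSO low control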
A number is an active result; n = inactive; x = not tested or not shown. An excerpt weighted towards active compounds, which were near 5.6% of everything screened.

SMILES	XBP1 UPR activ	MPTP inh	aDG glyco act	CHOP inh	NR3A LBD binder	CHOP UPR activ
O=C(NC(=S)Nc1nc2ccccc2s1)c1cccs1	n	n	n	n	27	n
CCOc1ccc(C(=O)NCC(=O)OCc2c(F)cccc2Cl)cc1OCC	n	n	n	n	14	n
O=C(NC(=S)Nc1ccc2c(c1)C(=O)c1ccccc1C2=O)c1ccc(F)cc1	41	x	x	n	x	n
O=C(O)c1ccc(Cl)c(S(=O)(=O)Nc2ccccc2C(=O)Nc2ccc(Cl)cc2)c1	n	n	n	x	29	n
CC(C)(C)C(=O)CN1C(=O)NC(C)(Cc2ccc3c(c2)OCO3)C1=O (centres undefined)	n	n	n	x	n	n
O=C(CSc1nnnn1-c1ccc(F)cc1)Nc1nc2ccccc2s1	n	n	n	70	n	n
CC(C(=O)N1CCN(c2ccccc2)CC1)c1ccc([N+](=O)[O-])cc1 (centres undefined)	n	n	n	x	n	n
c1ccc(-c2cc(N3CCOCC3)nc(-c3ccccc3)n2)cc1	n	n	n	89	n	n
CC(C)OC(=O)CSc1ncnc2c1cnn2Cc1ccccc1	n	n	n	74.9	n	n
Cc1ccc(OCCOC(=O)c2cccc(S(=O)(=O)N3CC(C)OC(C)C3)c2)cc1 (centres undefined)	n	n	n	x	n	n
O=c1c2cc(Cl)ccc2[nH]c(=S)n1Cc1cccs1	n	n	n	97	19	n
S=C(NCC1CCCO1)N1CCN(Cc2ccccc2Cl)CC1 (centres undefined)	n	n	n	n	n	n
O=C(CN1C(=O)CSc2ccc(S(=O)(=O)N3CCCCC3)cc21)NCc1ccccc1	n	n	n	x	n	n
CCc1nc2c(OCC(=O)C(C)(C)C)cccn2c1N(C)C(=O)CC(C)C	x	n	n	x	x	x
CCOc1ccc(C(=O)n2cc(C(=O)OC)c3ccccc32)cc1	n	n	n	x	n	n
CCN(CC)Cc1c(C(=O)N/N=C/c2cccc(OCc3cccc(Cl)c3)c2)nnn1-c1nonc1N	n	n	n	x	12	n
COc1cc(C2=NOC(C(=O)N3CCOCC3)C2)cc(OC)c1OC (centres undefined)	n	n	n	n	13	n
O=C(Nc1ccc(Oc2ncnc3cc(Cl)ccc23)nc1)c1ccc(F)cc1	n	x	x	n	n	n
O=C(CN1C(=O)NC2(CCCC2)C1=O)N1CCN(S(=O)(=O)c2ccccc2F)CC1	n	n	n	x	13	n
COCCNC(=O)C1(C)CCCN(C(=O)COc2ccccc2)C1 (centres undefined)	x	n	n	x	x	x
Cc1c(NC(=O)CN2C(=O)NC(C)(c3ccccc3)C2=O)c(=O)n(-c2ccccc2)n1C (centres undefined)	n	n	n	82	n	n
Cc1cc(-c2ccc(C(C)C)c(S(=O)(=O)N3CCC(C)CC3)c2)on1	n	n	n	x	n	n
Cc1ccc(N=C2NC(=O)/C(=C/c3cccnc3)S2)c(C)c1	n	n	n	n	n	n
CN1C(=O)C2(OCC(C)([N+](=O)[O-])CO2)c2ccccc21 (centres undefined)	x	n	n	x	n	x
Cc1cccc(C)c1NC(=O)CSc1nc(-c2ccco2)cc(C(F)(F)F)n1	n	n	n	85	n	n
SMILES	XBP1 UPR activ	MPTP inh	aDG glyco act	CHOP inh	NR3A LBD binder	CHOP UPR activ
N#Cc1ccc(CC(C(=O)O)N2Cc3ccccc3C2=O)cc1 (centres undefined)	n	n	n	x	n	n
O=C(Nc1ccccc1)OCC1COC(c2ccccc2)(c2ccccc2)O1 (centres undefined)	x	n	n	x	n	x
CC1=CSC2=NC(=O)/C(=C\c3cccn3-c3ccc([N+](=O)[O-])cc3)C(=N)N12	n	n	n	87	n	n
Cc1ccc(NC(=O)Cn2nnc(-c3ccccc3NC(=O)c3cccs3)n2)cc1	n	n	n	x	19.9	n
Cc1ccccc1NS(=O)(=O)c1ccc(C(=O)N2CCN(S(=O)(=O)c3ccccc3)CC2)cc1	n	n	n	x	n	n
O=C(Nc1nccs1)c1cc(-c2ccccc2)nn1-c1ccccc1	n	n	n	n	12	n
Clc1ccc(-c2nnc(NCc3ccccc3)c3ccccc23)cc1	n	n	n	n	n	n
CC1CN(S(=O)(=O)c2cccc(C(=O)NCC(c3cccs3)N3CCOCC3)c2)CC(C)O1 (centres undefined)	x	n	n	x	n	x
O=c1[nH][nH]c2c1[C@H](CCc1cccc(Cl)c1)O[C@H](C1CCCC1)C2	x	n	n	x	x	x
Oc1oc(-c2cccc3ccccc23)nc1/C=N/c1nccs1	n	n	n	90	11	n
CCn1c(SCC(=O)Nc2sc3c(c2C#N)CCC(C(C)(C)C)C3)nnc1-c1ccco1 (centres undefined)	n	n	n	78	n	n
COC(=O)c1sc(N2C(=O)c3oc4ccccc4c(=O)c3C2c2cccc(O)c2)nc1C (centres undefined)	n	n	n	75	n	n
COc1ccc(CNc2nc3c(c(=O)n(Cc4ccc(Br)cc4)c(=O)n3C)n2C)cc1	n	n	n	73	n	n
COc1ccc2sc(NC(=O)NC(=O)c3c(Cl)cccc3Cl)nc2c1	n	n	n	n	17.6	n
Cc1cc(C(=O)N/N=C/c2cc(N=Nc3ccccc3)ccc2O)n[nH]1	x	n	n	89	n	x
COc1cc(C(=O)Nc2ccc3c(c2)Cc2cc(NC(=O)c4cc(OC)c(OC)c(OC)c4)ccc2-3)cc(OC)c1OC	n	n	n	n	24	n
CC(=O)Nc1ccc(NC(=O)c2ccc(Cl)c(S(=O)(=O)N3CCc4ccccc43)c2)cc1	x	n	n	x	13	x
Cc1nc2sccn2c(=O)c1S(=O)(=O)NCC1CCN(Cc2ccccc2Cl)CC1	n	n	n	x	12	n
N#C/C(=N\Nc1ccc(Cl)c(Cl)c1)C(=O)C1CC1	n	n	n	n	12	n
Cc1cccc(COc2ccc(/C=N/NC(=O)c3nnn(-c4nonc4N)c3COc3ccc(F)cc3)cc2)c1	37	n	n	n	25	n
CCOC(=O)c1c(NC(=O)COC(=O)Cn2cnc3ccccc32)sc2c1CCC(C)C2 (centres undefined)	x	n	n	72	n	x
Cc1cccc(NC(=S)NC(=O)CCc2ccccc2)c1C	n	n	n	75	n	n
O=S(=O)(c1ccc(F)cc1)c1nc(-c2ccco2)oc1NCCCn1ccnc1	x	n	n	x	x	x
Oc1oc(-c2cccc3ccccc23)nc1C=NCc1ccccc1	x	x	x	n	x	x
Cc1c(O)ccc(NS(=O)(=O)c2ccccc2)c1C	n	n	n	n	n	n
O=C(COC(=O)CCc1ccccc1)NC1CCS(=O)(=O)C1 (centres undefined)	n	n	n	x	n	n
COC(=O)/C(=C\Nc1ccc(Cl)c2ccccc12)c1ncc(C(F)(F)F)cc1Cl	n	n	n	n	n	n
COc1ccc2nc(NC(=O)c3ccc(NS(=O)(=O)c4cccs4)cc3)sc2c1	n	n	n	n	25.4	n
COC(=O)Sc1nnc(-c2ccc(Br)cc2)o1	n	x	x	91	x	n
